Bioassay records from PubChem.
BaF3 tox – counter-screen for JAK2V617F inhibitors: parental Ba/F3 viability inhibitors | inhibition, % at 5.6 µM | AID 1486 | CellTiter-Glo ATP luminescence | hit rate 1.1% among 220,000;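 active = inhibition above a per-campaign cutoff, the mean inhibition of all tested compounds plus 3 SD, cut at about 27% in these data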;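 also: 0% = DMSO wells and 100% = JAK Inhibitor I control wells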
MT stabilize HCS – microtubule stabilizers in HeLa cells | hit rate 0.83% among 200,000 | % tubulin-high responders, % at 10 µM | HeLa tubulin immunostaining HCS, 24 h; share of cells brighter than vehicle mean+2SD;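 active = plate Z-score above 3 for both tubulin-high and condensed-nucleus cell shares, with cell loss under 80%, at 10 µM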;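 also: anti alpha tubulin signal scored within the nucleus-defined area of each cell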
IEC-6 tox – IEC-6 cytotoxicity, counter-screen for KLF5 inhibitors. AID 1825. luminescence viability. hit rate 0.78% among 290,000. inhibition, % at 5 µM; in the data active = inhibition above about 22%;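 also: 0% = plate median of test compound wells and 100% = cytotoxic reference compound wells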
APP 5UTR inh – APP translation inhibition. inhibition, % at 2 µM. hit rate 0.82% among 190,000. SH-SY5Y APP 5'UTR-luciferase reporter, luminescence;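 active = inhibition above a set limit, derived from the sample mean plus 3 SD, cut at about 45% in these data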
Ba/F3 V617F tox – loss of viability in JAK2V617F-driven Ba/F3 cells | hit rate 1.1% among 220,000 | Ba/F3 EpoR-JAK2V617F viability, ATP luminescence | inhibition, % at 5.6 µM | AID 1446;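 active = inhibition above the campaign mean plus 3 SD over all tested compounds, cut at about 24% in these data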;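 also: cytokine-independent growth of Ba/F3 cells driven by EpoR plus mutant JAK2; 0% = DMSO-treated cells and 100% = JAK inhibitor I control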
bCat nuc transl – modulators of beta-catenin nuclear translocation; nuclear translocation activity, % at 5 µM; HeLa beta-catenin nuclear translocation, immunofluorescence imaging; hit rate 0.3% among 190,000;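 active = nuclear translocation activity above 50% at 5 µM, with a well cell count of 50 or more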;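 also: per-cell ratio of nuclear to cytoplasmic median beta-catenin stain intensity; plate controls were DMSO negative control for no effect and GSK-3 inhibitor IX positive control for full effect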
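Signal – beta-catenin immunofluorescence imaging with DAPI · Test system – human HeLa cell line · Dosing – 5 µM primary single dose, 0.1% DMSO, 0.02–20 µM confirmation series · Measure – % activation, nuclear-to-cytoplasmic median beta-catenin signal ratio per cell · Incubation – 24 h compound exposure at 37°C, 5% CO2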
* = called active by the depositor. Most compounds without a hit are left out; they make up all but 2.2% or so of the library.

Screening COCc1cc(CN2CCCC2)c(O)c2ncccc12 returned BaF3 tox 59.4*, MT stabilize HCS 4.2, IEC-6 tox -1.9, APP 5UTR inh 20.4, Ba/F3 V617F tox 71.8* and bCat nuc transl 2.9.
For Cc1cccc(OCC(O)CN2CC3(C)CC2CC(C)(C)C3)c1 (centres undefined) the results were BaF3 tox 4.1, MT stabilize HCS 3.7, IEC-6 tox -3.9, APP 5UTR inh 49.4*, Ba/F3 V617F tox -1.8 and bCat nuc transl 5.2.
`O=c1cc(-c2ccccc2[N+](=O)[O-])oc2ccccc12` gave BaF3 tox 3.7, MT stabilize HCS 12.4*, IEC-6 tox 12.2, APP 5UTR inh -24.2, Ba/F3 V617F tox 0.4 and bCat nuc transl 9.5.
Screening O=C(c1ccc2ccccc2n1)N(CCO)Cc1ccccc1 returned IEC-6 tox -5.1.
`COc1ccc(C(=O)N2CCN(c3cccc(Cl)c3)CC2)c(OC)c1` gave BaF3 tox 7.8, MT stabilize HCS 43.7*, IEC-6 tox 9.2, APP 5UTR inh -11.3 and Ba/F3 V617F tox 1.2.
CCC(O)CNc1nc(SC)nc2sc3c(c12)CCN(C)C3 (centres undefined) was read as BaF3 tox 57.4*, MT stabilize HCS 2.8, IEC-6 tox -5.1, APP 5UTR inh -1.9, Ba/F3 V617F tox -2.3 and bCat nuc transl -4.0.
Screening CCOc1ccc2ccccc2c1C(=O)N1CCN(c2ccccc2)CC1 returned BaF3 tox 42.4*, MT stabilize HCS 47.1*, IEC-6 tox 24.6*, APP 5UTR inh 8.6, Ba/F3 V617F tox 46.3* and bCat nuc transl 1.3.
Screening COc1ccc(CCNc2c(C)c(C)nc3ncnn23)cc1 returned BaF3 tox 57.9*, MT stabilize HCS 30.0*, IEC-6 tox 18.7, APP 5UTR inh 4.7, Ba/F3 V617F tox 50.5* and bCat nuc transl 14.7.
`Cc1ccc(NC(=O)c2ccc3c(c2)N(CC(=O)NC(C)C)C(=O)C(C)(C)O3)cc1` gave IEC-6 tox 1.0.
Screening Cc1ccnc(NC(=O)C2COc3ccccc3O2)c1 (centres undefined) returned BaF3 tox 84.7*, MT stabilize HCS 2.3, IEC-6 tox 7.9, APP 5UTR inh -129.6, Ba/F3 V617F tox 6.5 and bCat nuc transl 3.7.
For Cc1onc(-c2ccccc2)c1C(=O)Nc1nnc(CC(C)(C)C)s1 the results were IEC-6 tox 5.3.
COc1cccc(OC)c1C(=O)Nc1ccccc1C(=O)N1CCCCCC1 was read as IEC-6 tox -1.3.
COc1ccccc1C(=O)N1CCN(c2cccc(C(F)(F)F)c2)CC1 was read as BaF3 tox 14.7, MT stabilize HCS 35.0*, IEC-6 tox 5.9, APP 5UTR inh 17.2, Ba/F3 V617F tox 3.6 and bCat nuc transl 87.8*.
Screening C[N+](C)(C)CCN(Cc1ccc(Cl)cc1)c1ccccn1 returned BaF3 tox 28.8*, MT stabilize HCS 2.3, IEC-6 tox 4.3, APP 5UTR inh -0.2 and Ba/F3 V617F tox 33.4*.
Screening CCOc1ccc(Cc2nc(N)nc(N)n2)cc1 returned BaF3 tox 3.3, MT stabilize HCS 2.4, IEC-6 tox -5.6, APP 5UTR inh -9.1, Ba/F3 V617F tox -1.3 and bCat nuc transl -3.2.
For CCCCCCCC(=O)Nc1cc(C(=O)NCCC)ccc1N1CCC2(CC1)CC(c1ccccc1)=NO2 the results were IEC-6 tox -2.1.
CCN(C)c1ccc(/C=N\n2nnnc2N)cc1 was read as BaF3 tox 9.9, MT stabilize HCS 24.7*, IEC-6 tox 1.1, APP 5UTR inh -41.9 and Ba/F3 V617F tox 6.5.
`Cc1cc(C)c2c(N)c(C(=O)c3ccccc3)sc2n1` gave BaF3 tox -0.8, IEC-6 tox 0.5, Ba/F3 V617F tox -0.8 and bCat nuc transl 1.2.
For CCOC(=O)c1c(NC(=O)COC)sc(C)c1C the results were BaF3 tox 4.5, MT stabilize HCS 4.4, IEC-6 tox 6.5, APP 5UTR inh -2.5, Ba/F3 V617F tox -0.5 and bCat nuc transl -0.6.
For c1ccc(-n2cnc3cc(NCc4cccs4)ccc32)cc1 the results were BaF3 tox 2.8, MT stabilize HCS 40.9*, IEC-6 tox -7.2, APP 5UTR inh -205.3, Ba/F3 V617F tox -2.2 and bCat nuc transl 8.1.
O=c1c2c(c(-c3ccccc3)nn1Cc1ccccc1)CCCC2 was read as IEC-6 tox -1.6.
